{"source": "the M2OR odorant receptor database", "conditions_in_all_cases": "stereoisomer not certain", "key": {"UniProt Q8VGX5": {"molecular_target": "T1, UniProt Q8VGX5", "T1 sequence (whole entry)": "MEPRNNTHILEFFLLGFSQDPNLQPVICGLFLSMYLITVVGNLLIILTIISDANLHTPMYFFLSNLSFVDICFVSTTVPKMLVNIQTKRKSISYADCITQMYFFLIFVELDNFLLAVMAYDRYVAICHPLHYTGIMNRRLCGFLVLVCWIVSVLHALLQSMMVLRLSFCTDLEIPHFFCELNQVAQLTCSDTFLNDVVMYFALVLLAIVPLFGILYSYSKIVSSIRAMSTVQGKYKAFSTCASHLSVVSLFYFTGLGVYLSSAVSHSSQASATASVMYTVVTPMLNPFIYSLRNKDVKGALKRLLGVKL", "in_short": "(§1)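 Each entry records the cell line, G-protein, co-transfected protein and tags used. Methods varied with the source, often transient luciferase assays in mammalian cell lines. A receptor–molecule pair is called responsive (active) if the original authors judged its signal statistically different from baseline and non-responsive (inactive) otherwise.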"}, "UniProt Q8VGX8": {"molecular_target": "T2, UniProt Q8VGX8", "T2 sequence (whole entry)": "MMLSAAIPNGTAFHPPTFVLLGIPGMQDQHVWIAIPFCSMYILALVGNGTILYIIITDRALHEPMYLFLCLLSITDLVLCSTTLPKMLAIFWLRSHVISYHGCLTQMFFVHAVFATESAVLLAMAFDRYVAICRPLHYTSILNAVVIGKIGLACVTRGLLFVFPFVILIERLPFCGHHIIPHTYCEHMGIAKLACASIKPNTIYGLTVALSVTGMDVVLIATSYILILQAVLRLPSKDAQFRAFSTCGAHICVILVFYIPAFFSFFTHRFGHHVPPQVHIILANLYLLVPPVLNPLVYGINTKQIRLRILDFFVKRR", "in_short": "as §1"}, "UniProt Q8VGY6": {"molecular_target": "T3, UniProt Q8VGY6", "T3 sequence (whole entry)": "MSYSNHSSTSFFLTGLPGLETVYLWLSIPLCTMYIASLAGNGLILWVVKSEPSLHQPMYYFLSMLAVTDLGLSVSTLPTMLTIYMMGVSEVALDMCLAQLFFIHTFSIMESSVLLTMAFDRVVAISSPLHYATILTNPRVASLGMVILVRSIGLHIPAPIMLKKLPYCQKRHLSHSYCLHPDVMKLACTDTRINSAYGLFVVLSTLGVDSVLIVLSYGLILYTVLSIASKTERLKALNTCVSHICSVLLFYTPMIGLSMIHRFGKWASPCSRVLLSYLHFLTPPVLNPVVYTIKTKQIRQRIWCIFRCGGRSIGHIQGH", "in_short": "as §1"}, "UniProt Q8VGZ2": {"molecular_target": "T4, UniProt Q8VGZ2", "T4 sequence (whole entry)": "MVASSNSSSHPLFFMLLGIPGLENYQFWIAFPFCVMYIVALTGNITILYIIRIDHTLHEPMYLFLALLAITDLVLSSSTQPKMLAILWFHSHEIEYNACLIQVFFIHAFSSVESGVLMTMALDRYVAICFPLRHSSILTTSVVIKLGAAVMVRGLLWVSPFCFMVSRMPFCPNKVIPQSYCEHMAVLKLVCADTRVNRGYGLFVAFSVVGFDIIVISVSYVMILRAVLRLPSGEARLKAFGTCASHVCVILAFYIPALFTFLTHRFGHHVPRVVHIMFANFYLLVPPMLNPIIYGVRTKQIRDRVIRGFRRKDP", "in_short": "as §1"}, "UniProt Q8VGZ7": {"molecular_target": "T5, UniProt Q8VGZ7", "T5 sequence (whole entry)": "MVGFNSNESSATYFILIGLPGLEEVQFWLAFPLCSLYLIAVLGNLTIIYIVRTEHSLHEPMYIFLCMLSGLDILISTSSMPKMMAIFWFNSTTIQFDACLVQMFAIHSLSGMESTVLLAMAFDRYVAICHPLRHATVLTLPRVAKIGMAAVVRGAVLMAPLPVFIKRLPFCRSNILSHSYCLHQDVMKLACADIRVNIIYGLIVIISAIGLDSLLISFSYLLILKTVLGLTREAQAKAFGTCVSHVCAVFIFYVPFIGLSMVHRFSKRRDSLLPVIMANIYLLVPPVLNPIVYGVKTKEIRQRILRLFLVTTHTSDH", "in_short": "as §1"}, "UniProt Q8VH10": {"molecular_target": "T6, UniProt Q8VH10", "T6 sequence (whole entry)": "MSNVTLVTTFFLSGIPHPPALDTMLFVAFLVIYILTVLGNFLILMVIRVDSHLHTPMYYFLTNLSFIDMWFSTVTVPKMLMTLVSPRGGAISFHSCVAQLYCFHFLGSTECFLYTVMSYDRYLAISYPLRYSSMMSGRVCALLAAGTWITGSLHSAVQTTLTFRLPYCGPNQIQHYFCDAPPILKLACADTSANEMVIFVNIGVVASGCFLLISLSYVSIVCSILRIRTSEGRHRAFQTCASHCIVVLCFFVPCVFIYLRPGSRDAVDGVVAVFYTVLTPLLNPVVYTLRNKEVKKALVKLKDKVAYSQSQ", "in_short": "as §1"}, "UniProt Q8VH20": {"molecular_target": "T7, UniProt Q8VH20", "T7 sequence (whole entry)": "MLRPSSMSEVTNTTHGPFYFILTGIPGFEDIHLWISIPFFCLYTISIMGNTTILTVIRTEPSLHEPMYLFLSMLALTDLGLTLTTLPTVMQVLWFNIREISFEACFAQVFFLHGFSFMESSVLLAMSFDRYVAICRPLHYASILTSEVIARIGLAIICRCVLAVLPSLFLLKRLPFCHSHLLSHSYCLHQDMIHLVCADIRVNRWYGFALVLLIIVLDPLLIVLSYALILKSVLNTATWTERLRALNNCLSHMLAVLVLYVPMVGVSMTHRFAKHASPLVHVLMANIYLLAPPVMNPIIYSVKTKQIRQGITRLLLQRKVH", "in_short": "as §1"}, "UniProt Q920P1": {"molecular_target": "T8, UniProt Q920P1", "T8 sequence (whole entry)": "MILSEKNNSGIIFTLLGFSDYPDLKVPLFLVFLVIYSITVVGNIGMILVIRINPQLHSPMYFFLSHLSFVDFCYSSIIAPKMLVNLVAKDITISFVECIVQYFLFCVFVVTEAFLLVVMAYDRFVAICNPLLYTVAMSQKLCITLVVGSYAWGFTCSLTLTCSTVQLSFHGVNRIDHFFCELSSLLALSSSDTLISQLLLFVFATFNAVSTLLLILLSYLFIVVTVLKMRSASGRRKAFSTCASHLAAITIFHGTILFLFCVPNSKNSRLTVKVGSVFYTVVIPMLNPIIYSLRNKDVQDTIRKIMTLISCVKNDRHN", "in_short": "as §1"}, "UniProt Q920P2": {"molecular_target": "T9, UniProt Q920P2", "T9 sequence (whole entry)": "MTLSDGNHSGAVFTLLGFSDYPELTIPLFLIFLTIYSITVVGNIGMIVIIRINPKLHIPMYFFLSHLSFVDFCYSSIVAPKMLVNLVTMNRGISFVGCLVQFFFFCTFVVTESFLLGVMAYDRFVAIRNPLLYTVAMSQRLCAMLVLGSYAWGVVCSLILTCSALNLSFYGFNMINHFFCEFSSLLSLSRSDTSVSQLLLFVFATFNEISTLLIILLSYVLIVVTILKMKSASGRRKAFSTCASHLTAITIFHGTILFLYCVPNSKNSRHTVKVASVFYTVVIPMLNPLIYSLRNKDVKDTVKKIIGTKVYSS", "in_short": "as §1"}, "UniProt Q9EPN9": {"molecular_target": "T10, UniProt Q9EPN9", "T10 sequence (whole entry)": "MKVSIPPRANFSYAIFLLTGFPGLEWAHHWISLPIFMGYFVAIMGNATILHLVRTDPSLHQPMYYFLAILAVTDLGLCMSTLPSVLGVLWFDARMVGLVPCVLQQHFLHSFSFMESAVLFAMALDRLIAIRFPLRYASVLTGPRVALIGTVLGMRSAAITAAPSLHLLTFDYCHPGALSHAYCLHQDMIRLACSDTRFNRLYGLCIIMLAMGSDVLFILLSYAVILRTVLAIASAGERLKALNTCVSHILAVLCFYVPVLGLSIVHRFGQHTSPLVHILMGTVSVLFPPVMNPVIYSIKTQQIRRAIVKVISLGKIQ", "in_short": "as §1"}, "UniProt Q9R0K2": {"molecular_target": "UniProt Q9R0K2", "sequence (Q9R0K2 as listed by the source)": "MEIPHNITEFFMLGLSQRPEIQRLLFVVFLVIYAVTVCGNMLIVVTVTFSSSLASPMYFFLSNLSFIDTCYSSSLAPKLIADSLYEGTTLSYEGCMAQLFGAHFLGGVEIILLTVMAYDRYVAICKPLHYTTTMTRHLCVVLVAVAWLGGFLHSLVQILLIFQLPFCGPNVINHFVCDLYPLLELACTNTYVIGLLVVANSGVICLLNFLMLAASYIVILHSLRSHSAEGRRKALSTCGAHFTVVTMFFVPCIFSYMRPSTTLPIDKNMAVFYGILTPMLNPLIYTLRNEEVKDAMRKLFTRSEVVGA", "in_short": "as §1"}, "UniProt Q9WU86": {"molecular_target": "T11, UniProt Q9WU86", "T11 sequence (whole entry)": "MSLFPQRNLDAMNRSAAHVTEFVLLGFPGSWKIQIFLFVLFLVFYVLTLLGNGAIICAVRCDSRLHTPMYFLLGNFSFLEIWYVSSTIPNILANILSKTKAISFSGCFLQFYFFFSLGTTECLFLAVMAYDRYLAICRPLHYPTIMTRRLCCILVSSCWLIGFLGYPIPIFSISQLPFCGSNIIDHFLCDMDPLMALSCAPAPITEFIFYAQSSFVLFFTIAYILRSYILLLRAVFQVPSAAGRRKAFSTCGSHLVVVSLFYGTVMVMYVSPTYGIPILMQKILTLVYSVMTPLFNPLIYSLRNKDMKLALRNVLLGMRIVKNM", "in_short": "as §1"}, "UniProt Q8VGX3": {"molecular_target": "T12, UniProt Q8VGX3", "T12 sequence (whole entry)": "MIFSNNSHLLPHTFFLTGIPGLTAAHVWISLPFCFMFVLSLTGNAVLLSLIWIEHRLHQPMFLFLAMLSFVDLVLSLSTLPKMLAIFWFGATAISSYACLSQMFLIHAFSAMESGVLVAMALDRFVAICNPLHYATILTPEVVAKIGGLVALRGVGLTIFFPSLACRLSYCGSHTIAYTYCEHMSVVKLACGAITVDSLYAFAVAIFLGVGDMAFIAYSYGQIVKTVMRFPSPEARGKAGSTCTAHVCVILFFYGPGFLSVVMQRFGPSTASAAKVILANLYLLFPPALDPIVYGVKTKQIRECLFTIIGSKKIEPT", "in_short": "as §1"}, "UniProt Q8VH16": {"molecular_target": "T13, UniProt Q8VH16", "T13 sequence (whole entry)": "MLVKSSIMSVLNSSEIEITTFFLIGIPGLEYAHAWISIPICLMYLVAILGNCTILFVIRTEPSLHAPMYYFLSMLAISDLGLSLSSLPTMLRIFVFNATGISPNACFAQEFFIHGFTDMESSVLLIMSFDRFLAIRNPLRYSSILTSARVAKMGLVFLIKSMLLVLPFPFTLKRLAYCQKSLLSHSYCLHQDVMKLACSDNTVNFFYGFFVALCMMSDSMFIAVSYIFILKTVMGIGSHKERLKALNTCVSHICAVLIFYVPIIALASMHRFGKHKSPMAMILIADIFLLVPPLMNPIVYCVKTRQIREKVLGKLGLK", "in_short": "as §1"}, "UniProt Q8VH21": {"molecular_target": "T14, UniProt Q8VH21", "T14 sequence (whole entry)": "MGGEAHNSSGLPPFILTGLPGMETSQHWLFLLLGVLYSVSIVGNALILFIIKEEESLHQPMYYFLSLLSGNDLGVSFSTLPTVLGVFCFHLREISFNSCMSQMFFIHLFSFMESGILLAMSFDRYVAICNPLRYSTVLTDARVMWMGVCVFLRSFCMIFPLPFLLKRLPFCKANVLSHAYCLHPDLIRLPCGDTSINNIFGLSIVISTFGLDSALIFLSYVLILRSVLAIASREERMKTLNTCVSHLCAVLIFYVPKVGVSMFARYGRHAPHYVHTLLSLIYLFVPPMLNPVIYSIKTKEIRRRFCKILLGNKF", "in_short": "as §1"}, "UniProt Q924H8": {"molecular_target": "T15, UniProt Q924H8", "T15 sequence (whole entry)": "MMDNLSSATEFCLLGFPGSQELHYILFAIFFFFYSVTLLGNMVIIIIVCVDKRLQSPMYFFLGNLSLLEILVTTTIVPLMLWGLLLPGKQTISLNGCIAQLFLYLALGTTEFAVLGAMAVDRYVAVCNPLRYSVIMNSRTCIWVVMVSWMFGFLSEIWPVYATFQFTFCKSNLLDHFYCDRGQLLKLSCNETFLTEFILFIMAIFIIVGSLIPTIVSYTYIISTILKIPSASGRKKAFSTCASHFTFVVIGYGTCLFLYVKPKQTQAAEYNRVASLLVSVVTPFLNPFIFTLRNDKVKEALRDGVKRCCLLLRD", "in_short": "as §1"}}, "data": [{"smiles": "C=CCc1ccccc1", "values": [{"measurement": "odorant receptor agonist call", "setting": "UniProt Q8VGX5", "result": "inactive"}, {"measurement": "odorant receptor agonist call", "setting": "UniProt Q8VGX8", "result": "inactive"}, {"measurement": "odorant receptor agonist call", "setting": "UniProt Q8VGY6", "result": "inactive"}, {"measurement": "odorant receptor agonist call", "setting": "UniProt Q8VGZ2", "result": "inactive"}, {"measurement": "odorant receptor agonist call", "setting": "UniProt Q8VGZ7", "result": "inactive"}, {"measurement": "odorant receptor agonist call", "setting": "UniProt Q8VH10", "result": "inactive"}, {"measurement": "odorant receptor agonist call", "setting": "UniProt Q8VH20", "result": "inactive"}, {"measurement": "odorant receptor agonist call", "setting": "UniProt Q920P1", "result": "inactive"}, {"measurement": "odorant receptor agonist call", "setting": "UniProt Q920P2", "result": "inactive"}, {"measurement": "odorant receptor agonist call", "setting": "UniProt Q9EPN9", "result": "inactive"}, {"measurement": "odorant receptor agonist call", "setting": "UniProt Q9R0K2", "result": "inactive"}, {"measurement": "odorant receptor agonist call", "setting": "UniProt Q9WU86", "result": "active"}]}, {"smiles": "O=c1cc(O)c2ccccc2o1", "values": [{"measurement": "odorant receptor agonist call", "setting": "UniProt Q8VGX3", "result": "inactive"}, {"measurement": "odorant receptor agonist call", "setting": "UniProt Q8VGX5", "result": "inactive"}, {"measurement": "odorant receptor agonist call", "setting": "UniProt Q8VGX8", "result": "inactive"}, {"measurement": "odorant receptor agonist call", "setting": "UniProt Q8VGY6", "result": "inactive"}, {"measurement": "odorant receptor agonist call", "setting": "UniProt Q8VGZ2", "result": "inactive"}, {"measurement": "odorant receptor agonist call", "setting": "UniProt Q8VGZ7", "result": "inactive"}, {"measurement": "odorant receptor agonist call", "setting": "UniProt Q8VH10", "result": "inactive"}, {"measurement": "odorant receptor agonist call", "setting": "UniProt Q8VH16", "result": "inactive"}, {"measurement": "odorant receptor agonist call", "setting": "UniProt Q8VH20", "result": "inactive"}, {"measurement": "odorant receptor agonist call", "setting": "UniProt Q8VH21", "result": "inactive"}, {"measurement": "odorant receptor agonist call", "setting": "UniProt Q924H8", "result": "inactive"}, {"measurement": "odorant receptor agonist call", "setting": "UniProt Q9EPN9", "result": "inactive"}, {"measurement": "odorant receptor agonist call", "setting": "UniProt Q9R0K2", "result": "inactive"}, {"measurement": "odorant receptor agonist call", "setting": "UniProt Q9WU86", "result": "inactive"}]}]}
